Measurements as given in PMC2156157 (The Journal of Cell Biology, 1999).

How the values were obtained:
Assay type in all cases: cell-based, human
c-Yes = conditions: 16HBE14o− on transwell filters, mouse anti–c-Yes (1:100), XZ confocal
Summary of the method: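 16HBE14o− clones stably expressing GFP-YAP65 chimeras were selected with G418 and screened by fluorescence and anti-GFP blot. Cells were grown to confluence on transwell filters and fixed in 4% paraformaldehyde. After blocking (milk/BSA/0.1% Triton X-100, 3 h), they were stained with mouse anti-c-Yes (1:100) and fluorescent secondary antiserum, then scanned in XZ by confocal microscopy. At least two independent clones per line were analysed.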

EBP50 = assay: coimmunoprecipitation with EBP50 antisera from 16HBE14o− lysates; conditions: 16HBE14o− lysates (wild type or stably expressing GFP chimera), immunoblot
Summary of the method: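 16HBE14o− cells were wild type or stable lines expressing GFP-YAP65 or GFP-YAP65 lacking the last four residues (G418 400 µg/ml; ≥2 clones). Cells were lysed in RIPA. Rabbit anti-EBP50, preimmune serum or normal rabbit IgG (2 µg) was prebound to protein A beads. Lysate (~300 µg or ~200 µg) was incubated for 4–12 h at 4°C. Beads washed three times in RIPA; 10% SDS-PAGE; immunoblot with anti-YAP65 or anti-ezrin (1:1,000); 10–20% input.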

[1] = system: apical membrane of airway epithelial cells; conditions: 16HBE14o− cells on transwell filters 7–10 d after confluence, confocal
Summary of the method: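 Samples were 16HBE14o− filters (7–10 d post-confluence) or primary nasal cultures (air-liquid interface, 40–50 d). Fixation was 4% paraformaldehyde, 5–20 min, room temperature. Blocking used milk/BSA/Triton (16HBE14o−) or 10–20% goat serum (primary). Primary antisera ran 4–12 h: ezrin 1:300, ZO-1 1:200, EBP50 1:500 or 1:200, YAP65 1:300 or 1:200. Primary cultures also got 70 nM FITC-phalloidin. Texas red/FITC secondaries, XZ confocal imaging.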

Molecule | c-Yes distribution in cells stably overexpressing the chimera (c-Yes) | presence in EBP50 immunoprecipitates (EBP50) | localization of endogenous protein [1]
GFP-YAP65: GFP fused in-frame with YAP65 (protein, left off: GFP, end not stated, kept) MDPGQQPPPQPAPQGQGQPPSQPPQGQGPPSGPGQPAPAATQAAPQAPPAGHQIVHVRGDSETDLEALFNAVMNPKTANVPQTVPMRLRKLPDSFFKPPEPKSHSRQASTDAGTAGALTPQHVRAHSSPASLQLGAVSPGTLTPTGVVSGPAATPTAQHLRQSSFEIPDDVPLPAGWEMAKTSSGQRYFLNHIDQTTTWQDPRKAMLSQMNVTAPTSPPVQQNMMNSASAMNQRISQSAPVKQPPPLAPQSPQGGVMGGSNSNQQQQMRLQQLQMEKERLRLKQQELLRQVRPQELALRSQLPTLEQDGGTQNPVSSPGMSQELRTMTTNSSDPFLNSGTYHSRDESTDSGLSMSSYSVPRTPDDFLNSVDEMDTGDTINQSTLPSQQNRFPDYLEAIPGTNVDLGTLEGDGMNIEGEELMPSLQEALSSDILNDMESVLAATKLDKESFLTWL | c-Yes was accumulated at the apical membrane | present in EBP50 immunoprecipitates | 
EBP50: ERM-binding phosphoprotein 50 kD; two PDZ domains (protein, left off: GST, end not stated, kept) MSADAAAGAPLPRLCCLEKGPNGYGFHLHGEKGKLGQYIRLVEPGSPAEKAGLLAGDRLVEVNGENVEKETHQQVVSRIRAALNAVRLLVVDPETDEQLQKLGVQVREELLRAQEAPGQAEPPAAAEVQGAGNENEPREADKSHPEQRELRPRLCTMKKGPSGYGFNLHSDKSKPGQFIRSVDPDSPAEASGLRAQDRIVEVNGVCMEGKQHGDVVSAIRAGGDETKLLVVDRETDEFFKKCRVIPSQEHLNGPLPVPFTNGEIQKENSREALAEAALESPRPALVRSASSDTSEELNSQDSPPKQDSTAPSSTSSSDPILDFNISLAMAKERAHQKRSSKRAPQMDWSKKNELFSNL |  |  | preferentially accumulated at the apical membrane
